The record followed here is ChEMBL document CHEMBL5325511, “Discovery of N-(4-(Aminomethyl)phenyl)-5-methylpyrimidin-2-amine Derivatives as Potent and Selective JAK2 Inhibitors” (ACS Med Chem Lett, 2023).

Data set [1] relates to BaF3. The experiment in a line: Induction of cell cycle arrest in mouse BaF3 cells harbouring JAK2 […] mutant assessed as accumulation of cells at G2/M phase at 4 nM incubated for 24 hrs by propidium iodide staining based flow cytometry analysis (reference value: 9.34 %). It is filed as functional. (In general: Flow cytometry measures light scatter and fluorescence of single cells or particles in a stream.)

The test system of data set [2] is BaF3. As to the kind of experiment: Induction of apoptosis in mouse BaF3 cells harbouring JAK2 V617F mutant assessed as necrotic cells at 160 nM incubated for 24 hrs by Annexin V / propidium iodide staining based flow cytometry analysis (reference value: 0.64 %). Format: functional. The procedure, abridged: (§1)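 Ba/F3 JAK2V617F cells exposed to compound at 20, 40, 80, 160 and 320 nM, then analysed for apoptosis by flow cytometry. Significance vs control by Dunnett's t test.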

Data set [3] has as its system BaF3. The experiment in a line: Induction of apoptosis in mouse BaF3 cells harbouring JAK2 V617F mutant assessed as necrotic cells at 20 nM incubated for 24 hrs by Annexin V / propidium iodide staining based flow cytometry analysis (reference value: 0.64 %). Format: functional. The procedure, abridged:
as §1

Data set [4] is described as follows: Metabolic stability in human liver microsomes assessed as half life. Format: ADME, Microsome.
Data set [5] relates to BaF3. The experiment in a line: Induction of cell cycle arrest in mouse BaF3 cells harbouring JAK2 […] mutant assessed as accumulation of cells at S phase at 8 nM incubated for 24 hrs by propidium iodide staining based flow cytometry analysis (reference value: 33.80 %). Format: functional.
The test system of data set [6] is BaF3. As to the kind of experiment: Induction of apoptosis in mouse BaF3 cells harbouring JAK2 V617F mutant assessed as late apoptotic cells at 160 nM incubated for 24 hrs by Annexin V / propidium iodide staining based flow cytometry analysis (reference value: 12.2 %). It is filed as functional. The procedure, abridged:
as §1

The test system of data set [7] is BaF3. The experiment in a line: Induction of apoptosis in mouse BaF3 cells harbouring JAK2 V617F mutant assessed as early apoptotic cells at 80 nM incubated for 24 hrs by Annexin V / propidium iodide staining based flow cytometry analysis (reference value: 14.4 %). Format: functional. Summed up:
as §1

A short description of data set [8]: Selectivity ratio of IC50 for FLT3 (unknown origin) to IC50 for JAK2 (unknown origin).
Data set [9] concerns BaF3. As to the kind of experiment: Induction of apoptosis in mouse BaF3 cells harbouring JAK2 V617F mutant assessed as viable cells at 80 nM incubated for 24 hrs by Annexin V / propidium iodide staining based flow cytometry analysis (reference value: 72.8 %). Format: functional. The settings on record: read-out: Activity. The procedure, abridged:
as §1

The test system of data set [10] is BaF3. The experiment in a line: Induction of apoptosis in mouse BaF3 cells harbouring JAK2 V617F mutant assessed as late apoptotic cells at 320 nM incubated for 24 hrs by Annexin V / propidium iodide staining based flow cytometry analysis (reference value: 12.2 %). It is filed as functional. The procedure, abridged:
as §1

The subject of data set [11] is BaF3. The experiment in a line: Induction of cell cycle arrest in mouse BaF3 cells harbouring JAK2 […] mutant assessed as accumulation of cells at G2/M phase at 16 nM incubated for 24 hrs by propidium iodide staining based flow cytometry analysis (reference value: 9.34 %). Format: functional.
Data set [12] has as its system BaF3. As to the kind of experiment: Induction of cell cycle arrest in mouse BaF3 cells harbouring JAK2 […] mutant assessed as accumulation of cells at G0/G1 phase at 2 nM incubated for 24 hrs by propidium iodide staining based flow cytometry analysis (reference value: 56.85 %). Format: functional.
The subject of data set [13] is BaF3. The experiment in a line: Induction of apoptosis in mouse BaF3 cells harbouring JAK2 V617F mutant assessed as late apoptotic cells at 40 nM incubated for 24 hrs by Annexin V / propidium iodide staining based flow cytometry analysis (reference value: 12.2 %). It is filed as functional. Summed up: as §1
The nature of data set [14]: Selectivity ratio of IC50 for TYK2 (unknown origin) to IC50 for JAK2 (unknown origin).
Data set [15] relates to BaF3. The experiment in a line: Induction of cell cycle arrest in mouse BaF3 cells harbouring JAK2 […] mutant assessed as accumulation of cells at S phase at 0.5 nM incubated for 24 hrs by propidium iodide staining based flow cytometry analysis (reference value: 33.80 %). Format: functional.
Data set [16] addresses T1, Receptor-type tyrosine-protein kinase FLT3 (Homo sapiens, UniProt P36888).
T1 sequence (P36888 whole entry): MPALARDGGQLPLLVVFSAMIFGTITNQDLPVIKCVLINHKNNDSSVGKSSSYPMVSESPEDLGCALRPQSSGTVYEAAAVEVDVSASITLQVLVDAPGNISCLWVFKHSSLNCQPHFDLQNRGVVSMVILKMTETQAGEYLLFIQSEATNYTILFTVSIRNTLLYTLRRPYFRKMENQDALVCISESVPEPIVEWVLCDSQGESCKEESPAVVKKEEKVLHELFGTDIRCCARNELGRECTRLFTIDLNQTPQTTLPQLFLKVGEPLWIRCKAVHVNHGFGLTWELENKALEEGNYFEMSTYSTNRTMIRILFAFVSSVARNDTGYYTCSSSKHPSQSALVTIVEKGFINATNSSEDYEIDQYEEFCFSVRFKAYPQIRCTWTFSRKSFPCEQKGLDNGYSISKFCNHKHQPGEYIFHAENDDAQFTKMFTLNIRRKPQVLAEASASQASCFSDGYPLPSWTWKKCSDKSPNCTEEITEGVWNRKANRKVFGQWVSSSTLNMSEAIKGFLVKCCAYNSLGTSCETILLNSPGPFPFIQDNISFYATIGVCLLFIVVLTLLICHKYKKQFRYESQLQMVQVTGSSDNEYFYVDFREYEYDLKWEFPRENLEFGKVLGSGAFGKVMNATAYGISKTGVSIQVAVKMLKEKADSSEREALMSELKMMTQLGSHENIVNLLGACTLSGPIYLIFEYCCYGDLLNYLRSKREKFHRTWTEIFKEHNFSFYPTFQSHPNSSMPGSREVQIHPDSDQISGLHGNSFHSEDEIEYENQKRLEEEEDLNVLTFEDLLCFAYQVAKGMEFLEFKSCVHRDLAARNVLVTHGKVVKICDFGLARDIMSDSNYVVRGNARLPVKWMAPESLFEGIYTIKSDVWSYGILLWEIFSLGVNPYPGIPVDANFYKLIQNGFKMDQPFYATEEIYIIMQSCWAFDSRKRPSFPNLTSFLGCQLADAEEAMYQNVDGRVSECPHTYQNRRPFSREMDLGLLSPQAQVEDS
As to the kind of experiment: Inhibition of FLT3 (unknown origin) in presence of Mg/ATP mixture by [gamma p33]-ATP based radiometric assay. Summed up: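 IC50 values determined by Eurofins Discovery.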

The test system of data set [17] is BaF3. The experiment in a line: Induction of cell cycle arrest in mouse BaF3 cells harbouring JAK2 […] mutant assessed as accumulation of cells at S phase at 4 nM incubated for 24 hrs by propidium iodide staining based flow cytometry analysis (reference value: 33.80 %). Format: functional.
For data set [18], the system named is BaF3. The experiment in a line: Induction of apoptosis in mouse BaF3 cells harbouring JAK2 V617F mutant assessed as early apoptotic cells at 160 nM incubated for 24 hrs by Annexin V / propidium iodide staining based flow cytometry analysis (reference value: 14.4 %). Format: functional. The procedure, abridged:
as §1

In data set [19] the test system is BaF3. As to the kind of experiment: Induction of apoptosis in mouse BaF3 cells harbouring JAK2 V617F mutant assessed as early apoptotic cells at 320 nM incubated for 24 hrs by Annexin V / propidium iodide staining based flow cytometry analysis (reference value: 14.4 %). It is filed as functional. The procedure, abridged: as §1
The subject of data set [20] is BaF3. As to the kind of experiment: Induction of cell cycle arrest in mouse BaF3 cells harbouring JAK2 […] mutant assessed as accumulation of cells at G0/G1 phase at 8 nM incubated for 24 hrs by propidium iodide staining based flow cytometry analysis (reference value: 56.85 %). Format: functional.

As a reminder, the half-life is the time needed for the level to fall by half in the phase considered. For orientation: IC50 means the concentration that inhibits the measured activity by half. Consider `C=CS(=O)(=O)NCc1ccc(Nc2ncc(C)c(-c3cnn(C(C)C)c3)n2)cc1`, for which the Activity in [1] came to 7.62%; in [2], 3.8%; in [3], 1.61%; in data set [5], 27.77%; in [6], 35.8%; in [7], 35.7%. The Activity is on record as 40.1% in data set [10]; 9.93% in data set [11]; 61.14% in data set [12]; 26.2% in data set [13]; 31.74% in [15]; 29.44% in [17]. For the same molecule, the Activity in data set [18] is 37.5%; in data set [19], 31%; in [20], 63.86%. Further, in data set [4], the half-life was over 120 min. Moreover, the Ratio IC50 in data set [8] stood at 93.4; in data set [14], 41.2. Moreover, the viability at 0.08 µM in [9] was 22.3%. The IC50 in data set [16] was 467 nM.
Consider `Cc1cnc(Nc2ccc3c(c2)CCN(C(=O)/C=C/CN(C)C)C3)nc1-c1cnn(C(C)C)c1`, for which the Activity in data set [1] turned out to be 9.33%; in [2], 1.89%; in data set [3] it was 1.04%; in data set [5], 32.2%; in [6], 30.7%; in data set [7] it was 33.2%. Further, the Activity in [10] is 35.2%; in data set [11], 8.95%; in [12], 56.54%; in [13] it was 15.6%; in [15] it was 34.4%; in [17], 33.33%. Moreover, the values for the Activity in data set [18], in data set [19] and in data set [20] were 48.1%, 47% and 58.82%, respectively. The half-life in [4] worked out at 54.6 min. Also, the figures for the Ratio IC50 in [8] and in data set [14] were 20.7 and 25, respectively. For the same molecule, the viability at 0.08 µM in [9] was found to be 38.8%. In addition, the half-inhibitory concentration (IC50) in data set [16] worked out at 62 nM.
